From ChEMBL document CHEMBL5325428 (Eur J Med Chem, 2023)

Columns and labels:
[1] = test system: SARS-CoV-2; test: Antiviral activity against SARS-CoV-2 Wuhan-HU-1 infected in HEK293T cells assessed as inhibition of viral replication incubated for 30 hrs by luciferase reporter gene assay; format: functional, organism-based; details: Severe acute respiratory syndrome coronavirus 2, Wuhan-HU-1, HEK-293T
Summary of the method: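 This is a non-infectious Wuhan-Hu-1 replicon system, not infectious virus. Replicon RNA was electroporated into 293T cells, which were then incubated for 30 h with compound at 2, 0.5, 0.1 and 0.02 µM or with 0.1% DMSO. Read-out was luciferase activity. Values are mean ± SD.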

[2] = Cytotoxicity against human HEK293T cells assessed as reduction in cell viability incubated for 72 hrs by CytoTox 96 nonradioactive assay; format: toxicity, cell-based, HEK-293T
[3] = target: Replicase polyprotein 1ab (Severe acute respiratory syndrome coronavirus 2, UniProt P0DTD1); test: Inhibition of N-terminal His6-tagged full length SARS-CoV-2 3CLpro using FAM-SAVLQ as substrate preincubated with enzyme for 1 hr followed by susbtrate addition and measured after 1 hr by FRET assay
[4] = Safety index, ratio of CC50 for cytotoxicity against human HEK293T cells to EC50 for antiviral activity against SARS-CoV-2 Wuhan-HU-1 infected in HEK293T cells; format: toxicity, cell-based; details: read-out: Ratio CC50/EC50
Summary of the method: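 In vitro safety index was calculated as the 293T CC50 divided by the SARS-CoV-2 replicon EC50.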

[5] = Inhibition of MERS-CoV 3CLpro using FAM-SAVLQ as substrate preincubated with enzyme for 1 hr followed by susbtrate addition and measured after 1 hr by FRET assay; design: species or system Middle East respiratory syndrome-related coronavirus
[6] = target: chymotrypsin (Homo sapiens, UniProt P17538+P40313+Q6GPI1+Q99895); test: Inhibition of human chymotrypsin; format: toxicity
Summary of the method: (§1)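 Commercial purified human proteases were assayed following the manufacturers' procedures. IC50 values are mean ± SD.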

[7] = target: Prothrombin (Homo sapiens, UniProt P00734); test: Inhibition of human thrombin; format: toxicity; summary of the method: as §1
[8] = target: T1, Neutrophil elastase (Homo sapiens, UniProt P08246); test: Inhibition of human neutrophil elastase; format: toxicity; summary of the method: as §1
T1 sequence (P08246 whole entry): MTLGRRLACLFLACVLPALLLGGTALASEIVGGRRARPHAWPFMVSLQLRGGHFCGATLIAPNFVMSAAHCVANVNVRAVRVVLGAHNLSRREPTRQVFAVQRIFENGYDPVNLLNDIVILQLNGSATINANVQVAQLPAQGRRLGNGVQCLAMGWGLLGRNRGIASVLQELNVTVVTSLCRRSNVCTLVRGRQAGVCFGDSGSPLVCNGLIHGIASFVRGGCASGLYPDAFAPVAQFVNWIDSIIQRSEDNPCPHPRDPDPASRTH

[9] = target: Procathepsin L (Homo sapiens, UniProt P07711); test: Inhibition of human Cathepsin L; format: toxicity; summary of the method: as §1
[10] = test system: Feline infectious peritonitis virus; test: Antiviral activity against FIPV 1146 infected in CRFK cells assessed as inhibition of viral replication incubated for upto 168 hrs by TCID50 method; format: functional, organism-based; details: Alphacoronavirus 1, 1146, CRFK
Summary of the method: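 Crandell-Rees feline kidney cells infected with FIPV-1146; test compounds added to the medium at various concentrations. EC50 was fitted from the dose-dependent inhibition curve with a variable slope. Values are mean ± SD.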

[11] = target: Cathepsin D (Homo sapiens, UniProt P07339); test: Inhibition of human Cathepsin D; format: toxicity; summary of the method: as §1
[12] = target: T2, Cathepsin G (Homo sapiens, UniProt P08311); test: Inhibition of human Cathepsin G; format: toxicity; summary of the method: as §1
T2 sequence (P08311 whole entry): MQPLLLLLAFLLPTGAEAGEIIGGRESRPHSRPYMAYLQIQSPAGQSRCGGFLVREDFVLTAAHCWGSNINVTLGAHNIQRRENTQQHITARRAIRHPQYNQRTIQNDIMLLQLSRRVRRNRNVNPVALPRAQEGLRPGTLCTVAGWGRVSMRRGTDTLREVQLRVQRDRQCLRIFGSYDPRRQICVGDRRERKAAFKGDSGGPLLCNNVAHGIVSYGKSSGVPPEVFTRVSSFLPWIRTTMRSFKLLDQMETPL

[13] = target: Cathepsin B (Homo sapiens, UniProt P07858); test: Inhibition of human Cathepsin B; format: toxicity; summary of the method: as §1

Procathepsin L, sequence (P07711 whole entry): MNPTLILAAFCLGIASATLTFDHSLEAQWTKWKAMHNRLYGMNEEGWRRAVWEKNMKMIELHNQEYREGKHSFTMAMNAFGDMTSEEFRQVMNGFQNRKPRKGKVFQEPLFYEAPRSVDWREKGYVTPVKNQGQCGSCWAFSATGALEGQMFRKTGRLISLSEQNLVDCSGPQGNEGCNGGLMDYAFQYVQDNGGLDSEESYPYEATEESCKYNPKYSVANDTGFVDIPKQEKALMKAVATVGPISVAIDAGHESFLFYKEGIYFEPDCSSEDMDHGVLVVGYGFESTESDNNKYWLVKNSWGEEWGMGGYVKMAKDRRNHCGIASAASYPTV
Cathepsin D, sequence (P07339 65-162 limits assumed): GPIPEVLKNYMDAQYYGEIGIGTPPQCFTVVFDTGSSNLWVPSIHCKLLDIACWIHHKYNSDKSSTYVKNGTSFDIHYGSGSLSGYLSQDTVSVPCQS
Cathepsin D, sequence (P07339 169-412 limits assumed): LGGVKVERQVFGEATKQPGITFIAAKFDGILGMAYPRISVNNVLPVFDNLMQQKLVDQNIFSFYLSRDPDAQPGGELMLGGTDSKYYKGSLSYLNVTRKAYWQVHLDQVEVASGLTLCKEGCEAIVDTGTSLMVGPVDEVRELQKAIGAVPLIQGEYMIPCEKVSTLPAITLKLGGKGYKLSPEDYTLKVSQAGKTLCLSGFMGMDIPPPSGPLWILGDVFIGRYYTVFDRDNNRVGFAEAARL

Row | SMILES | EC50 [1] [nM] | CC50 at 72 h [2] [nM] | IC50 [3] [nM] | IC50 [5] [nM] | also measured
1 | CC(C)C[C@H](NC(=O)OCC(C)(C)Oc1cccc(Cl)c1)C(=O)N[C@@H](C[C@@H]1CCNC1=O)C(O)S(=O)(=O)O (stereo not given in full) | 14 | > 50000 | 210 | 20 | selectivity ratio [4]: 3330
2 | CC(C)C[C@H](NC(=O)OCCSc1ccccc1)C(=O)N[C@H](C=O)C[C@@H]1CCNC1=O |  | > 50000 | 320 | 140 | 
3 | CC(C)C[C@H](NC(=O)OCC(C)(C)Sc1nc2ccccc2[nH]1)C(=O)N[C@@H](C[C@@H]1CCNC1=O)C(O)S(=O)(=O)O (stereo not given in full) |  | > 50000 |  | 210 | 
4 | CC(C)C[C@H](NC(=O)OCC(C)(C)Sc1cccc(F)c1)C(=O)N[C@@H](C[C@@H]1CCNC1=O)C(O)S(=O)(=O)O (stereo not given in full) | 10 | > 50000 | 130 |  | selectivity ratio [4]: 3330
5 | CC(C)C[C@H](NC(=O)OCC(C)(C)S(=O)(=O)c1ccccc1)C(=O)N[C@H](C=O)C[C@@H]1CCNC1=O |  | > 50000 | 190 | 260 | 
6 | CC(C)C[C@H](NC(=O)OCC(C)(C)Oc1ccccc1)C(=O)N[C@H](C=O)C[C@@H]1CCNC1=O |  | > 50000 | 310 | 40 | 
7 | CC(C)C[C@H](NC(=O)OCC(C)(C)Sc1ccccc1)C(=O)N[C@@H](C[C@@H]1CCNC1=O)C(=O)C(=O)NC1CC1 | 50 | > 50000 | 210 |  | IC50 [6]: > 50000 nM; IC50 [7]: > 50000 nM; IC50 [8]: > 50000 nM; IC50 [9]: 40 nM; EC50 [10]: 710 nM; IC50 [11]: > 50000 nM; IC50 [12]: > 50000 nM; IC50 [13]: 2000 nM
8 | CC(C)C[C@H](NC(=O)OCC(C)(C)Oc1ccc(Cl)cc1)C(=O)N[C@@H](C[C@@H]1CCNC1=O)C(O)S(=O)(=O)O (stereo not given in full) |  | > 50000 | 340 | 110 | 
9 | CC(C)C[C@H](NC(=O)OCCSc1ccccc1)C(=O)N[C@@H](C[C@@H]1CCNC1=O)C(O)S(=O)(=O)O (stereo not given in full) |  | > 50000 | 310 | 140 | 
10 | CC(C)C[C@H](NC(=O)OCC(C)(C)Sc1ccc(F)cc1)C(=O)N[C@@H](C[C@@H]1CCNC1=O)C(O)S(=O)(=O)O (stereo not given in full) |  | > 50000 | 270 | 150 | 
11 | [2H]C([2H])(OC(=O)N[C@@H](CC(C)C)C(=O)N[C@H](C=O)C[C@@H]1CCNC1=O)C(C)(C)Oc1cccc(Cl)c1 |  | > 50000 | 300 | 40 | 
12 | CC(C)C[C@H](NC(=O)OCC(C)(C)S(=O)(=O)c1ccccc1)C(=O)N[C@@H](C[C@@H]1CCNC1=O)C(O)S(=O)(=O)O (stereo not given in full) |  | > 50000 | 200 | 280 | 
13 | [2H]C([2H])(OC(=O)N[C@@H](CC(C)C)C(=O)N[C@@H](C[C@@H]1CCNC1=O)C(O)S(=O)(=O)[O-])C(C)(C)Sc1ccccc1.[Na+] (stereo not given in full) | 12 | > 50000 | 310 | 40 | selectivity ratio [4]: 3330
14 | CC(C)C[C@H](NC(=O)OCC(C)(C)[S+]([O-])c1ccccc1)C(=O)N[C@H](C=O)C[C@@H]1CCNC1=O (mixture of isomers) |  | > 50000 | 330 | 190 | 
15 | CC(C)C[C@H](NC(=O)OCC(C)(O)c1cccc(Cl)c1)C(=O)N[C@@H](C[C@@H]1CCNC1=O)C(O)S(=O)(=O)O (mixture of isomers) | 25 | > 50000 | 320 | 100 | 
16 | CC(C)C[C@H](NC(=O)OCC(C)(C)[S+]([O-])c1ccccc1)C(=O)N[C@@H](C[C@@H]1CCNC1=O)C(O)S(=O)(=O)O (mixture of isomers) |  | > 50000 | 350 | 250 | 
17 | CC(C)C[C@H](NC(=O)OCC(C)(O)c1cccc(Cl)c1)C(=O)N[C@H](C=O)C[C@@H]1CCNC1=O (mixture of isomers) | 25 | > 50000 | 290 | 120 | 
